Experimental data pooled from the literature.
Compare with care: the assays were run in different laboratories.
CTSL: Procathepsin L (CTSL, Homo sapiens, UniProt P07711)
HDAC4: Histone deacetylase 4 (HDAC4, Homo sapiens, UniProt P56524)
G protein-coupled receptor 88: G protein-coupled receptor 88 (Homo sapiens, UniProt Q9GZN0)
Cnr2: Cannabinoid receptor 2 (Cnr2, Mus musculus, UniProt P47936)
mreB: mreB (Escherichia coli, UniProt P0A9X4)
pol: pol (Feline immunodeficiency virus, UniProt P16088)

Structure (SMILES) | target | test | system | conditions | measurement | result
CC[C@H]1NC(=O)[C@@H]2CSC(=N2)[C@H](Cc2ccccc2)N(C)C(=O)[C@@H]2CCCN2C(=O)[C@H](C(C)C)N(C)C(=O)[C@H](Cc2ccccc2)OC(=O)[C@H](C)[C@@H](C)NC(=O)[C@@H]([C@@H](C)O)NC(=O)[C@@H](CC(C)C)N(C)C(=O)[C@@H]2CSC1=N2 | CTSL | enzyme activity, inhibitor | – | – | IC50 | 20.4 µM
O=C(/C=C/c1cccc(S(=O)(=O)Nc2ccccc2)c1)NO | HDAC4 | cell-free assay | – | – | Kd | > 30.2 µM
CC[C@@H](C)COc1ccc([C@@H](CO)C(=O)N[C@H](C)c2ccccc2)cc1 | G protein-coupled receptor 88 | cAMP, agonist, TR-FRET | – | – | EC50 | 3.09 µM
CCOC(=O)[C@](CC)(CCC[S+]([O-])CCOCCOCCNC(=O)OC(C)(C)C)NC(=O)c1ccc(C2CC2)c(Cc2ccc(F)cc2)n1 (stereo partly drawn) | Cnr2 | cAMP, agonist | – | – | EC50 | 0.065 µM
CC[C@H](NC(=O)OCc1ccccc1)C(=O)N[C@H](C(=O)N[C@@H](Cc1ccccc1)C(=O)N(C)N(C#N)CCC(N)=O)C(C)(C)C | CTSL | enzyme activity, inhibitor | – | – | Ki | 0.123 µM
NCCCNC1CCCCc2c1[nH]c1ccc(Br)cc21 (stereo not drawn) | mreB | ATPase activity, inhibitor, absorbance | – | – | IC50 | 25 µM
CCOC(=O)C(CC)(CCCSCCOCCOCCOCCNC(=O)OC(C)(C)C)NC(=O)c1ccc(C2CC2)c(Cc2ccc(F)cc2)n1 (stereo not drawn) | Cnr2 | cAMP, agonist | – | – | EC50 | 0.021 µM
CCOC(=O)c1c(NCc2ccc(SC)cc2)c2cccc(C)c2[nH]c1=O | Anoctamin-2 (ANO2, Homo sapiens, UniProt Q9NQ90) | ion flux, inhibitor | – | – | IC50 | 0.99 µM
O=[As](O)(O)c1ccc(Cc2ccc([As](=O)(O)O)cc2)cc1 | Autotaxin (ENPP2, Homo sapiens, UniProt Q13822) | enzyme activity, inhibitor, absorbance | – | – | Ki | 0.0475 µM
CCOC(=O)C(CC)(CCCSCCOCCOCCNc1ccc([N+](=O)[O-])c2nonc12)NC(=O)c1ccc(C2CC2)c(Cc2ccc(F)cc2)n1 (racemic) | Cnr2 | cAMP, agonist | – | – | EC50 | 0.102 µM
C[C@H](N)Cn1ncc2ccc3c(c21)CCCO3 | Alpha-1B adrenergic receptor (Adra1b, Rattus norvegicus, UniProt P15823) | ligand displacement, radioligand | – | – | IC50 | 74 µM
CC(C)C[C@H]1C(=O)N2CCC[C@H]2[C@]2(O)O[C@](NC(=O)[C@@H]3C=C4c5cccc6[nH]cc(c56)C[C@H]4N(C)C3)(C(C)C)C(=O)N12 | Solute carrier organic anion transporter family member 1B3 (SLCO1B3, Homo sapiens, UniProt Q9NPD5) | transporter uptake, inhibitor, fluorescence | CHO | 30 min, pH 7.4 | IC50 | 2.2 µM
Cc1nonc1Cn1nnc2c(N3CC[C@H](O)C3)nc(C(C)(C)C)nc21 | Cnr2 | ligand displacement, radioligand | – | cell membranes | Ki | 0.061 µM
Cc1ccnc2c1NC(=O)c1cccnc1N2C1CC1 | pol | binding, SPR | – | – | Kd | 185 µM
CCCCNNC(=O)c1ccc(Br)cc1 | HDAC4 | enzyme activity, inhibitor, fluorescence | – | – | IC50 | > 100 µM
O=P(O)(O)Oc1cccc(OP(=O)(O)O)c1 | Signal transducer and activator of transcription 5B, SH2 (STAT5B, Homo sapiens, UniProt P51692) | ligand displacement, FP | – | – | IC50 | 55 µM
Cc1nc([C@@](C)(CC2CC2)NC(=O)c2cc(OCC(F)(F)F)c(C3CC3)cn2)no1 | Cnr2 | cAMP, agonist | – | – | EC50 | 0.003 µM
CC(C)C[C@@H]1C(=O)N[C@H]([C@@H](C)O)C(=O)N[C@H](C)[C@@H](C)C(=O)O[C@@H](Cc2ccccc2)C(=O)N(C)[C@@H](C(C)C)C(=O)N2CCC[C@H]2C(=O)N(C)[C@H](Cc2ccccc2)C2=N[C@@H](CS2)C(=O)N[C@H](C)C2=N[C@@H](CS2)C(=O)N1C | CTSL | enzyme activity, inhibitor | – | – | IC50 | 21.3 µM
NC(=O)[C@@H]1CC(F)(F)CN1C(=O)c1ccc(N2CC(F)(F)C2)c(OCC2CC2)n1 | Cnr2 | ligand displacement, radioligand | – | cell membranes | Ki | 0.189 µM
NC1CCCCc2c1[nH]c1ccc(Br)cc21 (stereo not drawn) | mreB | ATPase activity, inhibitor, absorbance | – | – | IC50 | 44 µM
CCCc1ccc(-c2ccc([C@@H](CO)C(=O)N[C@H](C)c3ccccc3)cc2)cc1 | G protein-coupled receptor 88 | cAMP, agonist, TR-FRET | – | – | EC50 | 0.138 µM
CCOC(=O)C(CC)(CCCSCCOCCOCCOCCOCCNC(=O)OC(C)(C)C)NC(=O)c1ccc(C2CC2)c(Cc2ccc(F)cc2)n1 (stereo not drawn) | Cnr2 | cAMP, agonist | – | – | EC50 | 0.031 µM
CC(NCCCNC(=O)c1cc(Cl)c(Cl)s1)c1cc2cc(Br)ccc2[nH]1 (stereo not drawn) | mreB | ATPase activity, inhibitor, absorbance | – | – | IC50 | 6 µM
Cc1cc(/C=C/C#N)cc(C)c1Nc1ccnc(Nc2ccc(C#N)cc2)n1 | pol | binding, SPR | – | – | Kd | 16 µM
